The text below walks through data of PMC12574688 (European journal of medicinal chemistry, 2025).

Molecules are shown by their SMILES. Where two headings read alike, the source gives them in different places.

The subject of data set [1] is BT-20 cells. The experiment in a line: Colony formation assay. Type of data set: cell-based. The note with it: varying concentrations.
Data set [2] concerns MDA.MB.231 cells. The experiment in a line: Colony formation assay. Type of data set: cell-based. The note with it: varying concentrations.
Data set [3] deals with BRK (Homo sapiens, UniProt Q13882). In words: BRK biochemical inhibitory assay. The note with it: for inhibition at 2 µM: read-out: % BRK Inhibition. The procedure, abridged:
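Human BRK kinase pre-incubated with test compound for 10 min, then substrate and ATP mix added. Kinase reaction run 1 h. ADP-Glo reagent added for 40 min, then kinase detection reagent for 45 min. Luminescence read. Single-point screens run at 2 μM and at 0.2 μM test compound, given as % BRK inhibition.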

For data set [4], the system named is MDA.MB.231 cell line. In words: MTT cytotoxicity / cell viability assay. It is filed as cell-based.
Data set [5] relates to AKT phosphorylation in BT-20 cells. The experiment in a line: Western blot of AKT phosphorylation. Particulars: vs control, preliminary western blot (Figure S3). It is filed as cell-based. (In general: A western blot detects proteins with antibodies after separation by electrophoresis.)
The test system of data set [6] is HCC1806 cells. The experiment in a line: Colony formation assay. Type of data set: cell-based. The note with it: single concentration of 10 μM.

BRK, sequence (Q13882 whole entry): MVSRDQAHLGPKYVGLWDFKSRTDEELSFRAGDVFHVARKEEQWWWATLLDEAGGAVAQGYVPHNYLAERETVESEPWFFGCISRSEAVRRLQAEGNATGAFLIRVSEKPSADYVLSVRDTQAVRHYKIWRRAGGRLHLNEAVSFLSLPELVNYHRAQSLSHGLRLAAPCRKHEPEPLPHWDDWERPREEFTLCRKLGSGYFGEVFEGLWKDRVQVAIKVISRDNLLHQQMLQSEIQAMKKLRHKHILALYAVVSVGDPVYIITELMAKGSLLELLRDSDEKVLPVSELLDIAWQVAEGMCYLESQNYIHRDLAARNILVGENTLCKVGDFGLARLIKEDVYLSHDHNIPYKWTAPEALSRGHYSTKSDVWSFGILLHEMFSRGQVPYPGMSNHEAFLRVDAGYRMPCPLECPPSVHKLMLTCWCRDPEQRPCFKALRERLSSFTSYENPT

As a reminder, the IC50 is the midpoint of a concentration-inhibition curve. On to `Oc1cccc(Nc2ccnc3[nH]c4ccccc4c23)c1` [Compound 4f, tilfrinib], for which the colony formation result in data set [1], in data set [2] and in data set [6] was “reduce the colony formation” throughout. The “Biochemical assay % Inhibition 0.2 μM” value in data set [3] (0.2 μM, ADP-Glo (Table 3)) is given as 86%. In addition, in data set [3] (2 μM, ADP-Glo (Table 3)), the “Biochemical assay % Inhibition 2 μM” value came out at 100%. For the same molecule, the IC50 in data set [3] (read-out: BRK IC50, enzymatic inhibition) turned out to be 25 nM; in data set [3] (read-out: Biochemical assay IC50, ADP-Glo (Table 3)) it was 25.7 ± 5.05 nM. The “% BRK Inhibition” value in data set [3] (single point, 2 μM, ADP-Glo, pyrimido-indole derivatives (Table 1)) was found to be 100.0 ± 7.8%. Besides, in data set [4] (MTT, 10 μM, 72h treatment), the “Cellular assay MDA.MB.231 % Inhibition 10 μM” value worked out at 31.40%. The “cytotoxicity in viability studies” value in data set [4] (viability studies, in words) is “minimal cytotoxicity”. Besides, in data set [5], the AKT phosphorylation entry is on record as “increase in AKT phosphorylation”.

In general, inhibition refers to the percentage by which the read-out fell short of the control. `Oc1cccc(-c2cncc(Cl)n2)c1` [Compound 26, 3-(6-chloropyrazin-2-yl)phenol]: the inhibition at 2 µM in data set [3] stood at 29.6 ± 22.9%.

For the molecule `Oc1cccc(-c2cnc3ccccc3n2)c1` [Compound 32, 3-(quinoxalin-2-yl)phenol], the inhibition at 2 µM in data set [3] turned out to be 48.9 ± 8.9%.

On to `Oc1cccc(Nc2ncnc3cc(Br)ccc23)c1` [Compound 35, 3-((7-bromoquinazolin-4-yl)amino)phenol], for which the inhibition at 2 µM in data set [3] was determined as 76.1 ± 7.3%.
